Beta cell apopt = blocks beta cell apoptosis; INS-1E cytokine-induced death, ATP luminescence, 48 h; percent of positive-control rescue, neutral wells zero; protection from apoptosis, % (concentration not given with the values); hit rate 0.8% among 300,000; AID 435005;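 active = Every replicate reaches about 75%, or at least half do and their mean reaches it too, limit read from the data; inconclusive = At least half of replicates reach the limit but their mean does not; inactive = Under half of replicates reach the limit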;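 note: 0% = cytokine-treated negative control wells and 100% = positive control rescue; higher means more ATP so stronger rescue from cytokine killing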
A1 inh = inhibitors of the anti-apoptotic protein A1, read as caspase activation; MEF A1-2A-BIM cells, Caspase-Glo 3/7 luminescence, 3 h; percent of clofoctol response, vehicle zero; caspase activation, % (no concentration beside the values); hit rate 0.066% among 330,000; AID 2462;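 active = over half of replicate activation scores above 10%, or exactly half above 10 with the replicate mean above 10; inconclusive = replicate mean below 10 yet half the replicates above 10; inactive = over half of replicates below 10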
CSC inhib = cancer stem cell inhibition; hit rate 1.1% among 300,000; inhibition, % at 7.5 µM; cancer stem cell-like cells viability, luminescence; in the data active = inhibition above about 75%; inconclusive = no clear call, values can overlap the other calls; tested in HMLE shEcad cells
TAG inh = triacylglycerol accumulation inhibition; H9c2 cells, Nile Red lipid (TAG) fluorescence; cells loaded with 200 µM oleic acid; inhibition, % at 12.5 µM; hit rate 0.66% among 230,000;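 active = pattern-corrected inhibition of lipid staining of at least 50% with the nuclear-stain viability signal not falling by more than 50%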;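 note: 0% = DMSO wells and 100% = triacsin C control wells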
T cruzi inh = T. cruzi replication inhibition; T. cruzi beta-gal in NIH3T3, luminescence, 90 h; inhibition, % (no concentration beside the values); hit rate 1.4% among 300,000; AID 1885;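 active = mean inhibition across valid replicates above about 55%, limit read from the data; inconclusive = mean below that limit but half or more replicates reach it; inactive = mean below it, under half of replicates reach it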;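 note: signal also drops with host cell toxicity which is not excluded here; 0% = plate median of DMSO wells and 100% = zero luminescence signal; higher percent means less beta-gal luminescence so fewer parasites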
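System: Mouse NIH/3T3 fibroblasts infected with β-gal-expressing T. cruzi Tulahuen C4 | Quantity: NIH/3T3 cells, 5,000 per well | Reagent: 5000 reporter trypomastigotes per well | Dosing: Compound pinned at 50 nL/well, DMSO | Schedule: 3 h host attachment, then at least 90 h co-culture | Detection: GalScreen luminescence, 60 min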
Calb FLC = affects C. albicans growth with fluconazole. growth inhibition, % (no concentration beside the values). C. albicans CaCi-2 (fluconazole-resistant clinical isolate) + fluconazole, Alamar Blue growth, 48 h. AID 1979. hit rate 0.57% among 300,000;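 active = growth inhibition above about 58% in most replicates, limit read from the data, passing the limit was not always enough; inconclusive = exactly half the replicates above a set limit; inactive = most replicates below a set limit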;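 note: all wells also contain fluconazole at 8 µg/ml as a sub-toxic cotreatment; 0% = median of DMSO wells and 100% = median of geldanamycin control wells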
* marks the source's active call; other numbers are inactive results; ? = inconclusive; nt = no result shown; ! = a repeat was not active. In the library only some 3.1% were active in any assay of this set; here they are far more common.

SMILES	Beta cell apopt	A1 inh	CSC inhib	TAG inh	T cruzi inh	Calb FLC
O=C(Cc1ccccc1[N+](=O)[O-])NCc1ccc(Cl)cc1	0.1	-1.1	-7.7	-5.8	-4.5	1.5
Cc1oc(C)c2c(=O)ccc3c(c12)OC(N)=C(C#N)C3c1ccccc1 (stereo not given)	nt	0.8	-3.0	-9.7	-25.2	15.5
COC(=O)C1CCCCN1C(=O)c1cc(COc2cccc3cccnc23)on1 (stereo not given)	-3.5	0.6	-3.3	10.9	-1.9	-10.7
CCCC(=O)NC(c1ccccc1Cl)c1ccc2cccnc2c1O (stereo not given)	98.8*	-0.2	109.4*	86.9	52.4	82.5*
Cc1[nH]c2ccccc2c1C(=O)CSc1ccccc1	-7.0	0.2	3.6	nt	15.6	1.7
O=C(NCc1ccccn1)c1nc(Cn2ccc([N+](=O)[O-])n2)no1	1.3	0.7	5.6	nt	7.9	-3.3
CCN(CC)CCNc1ccc(CO)c2sc3ccccc3c(=O)c12	39.8	0.5	31.7	22.2	64.0*	nt
CCOC(=O)C1(Cc2cccc(OC)c2)CCCN(Cc2c(C)nn(C(C)C)c2C)C1 (stereo not given)	-1.2	0.5	1.2	-0.5	64.3*	-7.8
CC1CC(C)CN(C(=O)c2cc3ccccc3o2)C1 (stereo not given)	8.2	0.0	3.5	-6.2	5.4	-3.8
Cc1cc(NCCN2CCOCC2)c2ccc3ccccc3c2n1	27.4	0.5	-0.7	nt	64.6*	-6.4
O=C(N/N=C\c1c(O)ccc2ccccc12)c1ccc(O)cc1	nt	0.9	63.7	37.9	19.8	-1.2
Cc1ccc(C(=O)COC(=O)CCNS(=O)(=O)c2ccccc2F)cc1	-10.3	-0.9	0.0	2.0	nt	nt
Fc1ccc2[nH]c3c(N4CCN(c5ccccc5)CC4)ncnc3c2c1	89.2*	1.4	3.5	-124.3	11.3	2.4
O=S(=O)(NCC(c1cccnc1)N1CCN(Cc2ccccc2)CC1)c1cc(F)ccc1F (stereo not given)	6.0	-0.1	-0.3	-2.6	58.9*	-7.4
COc1ccc(N2CCN(c3ncnc4c3[nH]c3ccccc34)CC2)cc1	102.3*	-0.2	8.8	-25.9	7.4	-2.7
COc1ccc(-c2nn3c(-c4ccco4)nnc3s2)cc1OC	1.9	-1.1	14.9	4.8	10.6	6.5
CC(O)CNc1nc2sc3c(c2c(=O)n1CCc1ccccc1)CCCCC3 (stereo not given)	4.6	0.5	58.5	24.9	56.9*	2.8
CCN(CC(=O)Nc1ccc(OC)cc1)C(=O)c1ccc(N2CCCC2=O)cc1	-7.2	0.9	nt	-3.0	nt	nt
c1ccc(-c2ccc3[nH]ccc3c2)cc1	-5.0	0.3	-3.7	10.0	nt	nt
CSc1nc(N2CCN(c3ccccc3)CC2)cc(N2CCN(c3ccccc3)CC2)n1	6.7	-0.7	2.1	11.4	19.2	6.1
CCN1CCN(C(=O)/C=C/c2ccc(C(C)C)cc2)CC1	-2.4	1.2	26.2	-35.8	-4.4	-10.5
Cc1ccc(NC2=CC(=O)C(=O)c3ccccc32)cc1	100.2*	0.5	-7.6	nt	-7.4	100.5*
CCCCCN(C(=O)CCC(=O)OCC(=O)N(C)Cc1ccccc1C)c1c(N)n(CCCC)c(=O)[nH]c1=O	-3.7	-0.3	-6.9	16.2	0.2	-3.8
O=C(NCC(c1cccs1)N1CCOCC1)c1cc([N+](=O)[O-])cc([N+](=O)[O-])c1 (stereo not given)	-3.2	-0.5	11.6	nt	73.1*	-2.6
N#Cc1c(-c2ccccc2)nc(SCc2cccc(Cl)c2)[nH]c1=O	-6.0	0.2	107.4*	nt	-1.2	40.2
SMILES	Beta cell apopt	A1 inh	CSC inhib	TAG inh	T cruzi inh	Calb FLC
CCOc1ccc(N(CC(=O)Nc2ccccc2C)S(=O)(=O)c2c(C)noc2C)cc1	nt	0.3	65.0	70.5*	-28.6	0.8
CCC(=O)NC(c1ccc(C)cc1)c1ccc2cccnc2c1O (stereo not given)	5.6	0.8	-2.4	77.2	57.1*	0.3
C=CCc1cccc(/C=N/NC(=O)c2ccc3nc[nH]c3c2)c1O	83.7*	0.2	94.2*	nt	-1.4	20.5
Oc1cc(-c2ccncc2)cc2cccnc12	45.9	1.1	nt	81.9	nt	nt
CC1=NN(c2ccccc2)C(=O)/C1=C/c1c(O)n(-c2ccc(F)c(Cl)c2)[nH]c1=O	1.2	-2.9	103.4*	nt	-2.5	4.6
Cc1nn(Cc2ccc(C(=O)Nc3nccs3)cc2)c(C)c1Cl	0.3	0.7	83.2*	-44.3	-50.0	-10.6
C[n+]1c2n(c3ccccc31)N=C(c1ccc(Cl)cc1)CS2	75.8*	0.6	12.4	-114.2	36.5	?
COc1ccc(NS(=O)(=O)c2ccc3nc(COc4ccc5ccccc5c4)[nH]c3c2)cc1	17.2	-0.1	46.0	nt	16.0	5.6
O=[N+]([O-])c1ccc(O)c(-c2nc(-c3ccccc3)c(-c3cccs3)[nH]2)c1	48.6	-0.8	100.4*	1.2	-1.6	16.1
Oc1ccc(N=Nc2ccc3c(c2)OCCO3)c2cccnc12	nt	-4.0	nt	91.1*	83.4*	100.4*
COc1cc2c(c(OC)c1OC)-c1ccc(N(C)CC(OC)OC)c(=O)cc1[C@@H](NC(C)=O)CC2	29.6	0.5	75.1*	nt	18.0	-5.5
COc1ccc2ccccc2c1/C=N/NC(=O)c1nnn(-c2nonc2N)c1C(C)C	3.1	-0.1	28.9	nt	-15.6	?
O=C(NCc1ccc(Cl)cc1)c1ccc(NC(=O)C2CCCO2)cc1 (stereo not given)	2.0	0.1	0.6	nt	-6.7	-5.0
O=C(Nn1c(-c2ccncc2)nc2ccccc2c1=O)c1ccc(Br)cc1	nt	0.8	-6.9	0.1	67.1*	-20.9
CCCSc1nsc(NC(=O)CCC)n1	4.3	0.6	14.7	-3.8	56.4*	-4.0
COC(=O)c1c(C)[nH]c(C(=O)C(C)OC(=O)c2cnc(C)cn2)c1C (stereo not given)	1.8	0.6	nt	4.1	nt	nt
Cc1cccc(C2(c3cccc(C)c3)OC(=O)c3ccccc32)c1	124.4*	-0.5	25.2	-91.1	-9.5	27.9
COc1ccc(C(=O)Nc2cccc(C)n2)cc1S(=O)(=O)N1CCCc2ccccc21	nt	nt	nt	12.9	nt	nt
COc1ccc(C(=O)N2CCOC2CNC(=O)C(=O)NCc2ccccc2)cc1 (stereo not given)	nt	nt	nt	7.8	nt	nt
CC(C)Cn1c(O)c(/C=C2\C=NN=C2c2ccccc2)sc1=S	-6.6	17.5*	90.5*	nt	38.0	22.8
CC(C)OC(=O)N(C)C[C@H]1OCc2cn(nn2)CCCC(=O)N([C@H](C)CO)C[C@@H]1C	nt	nt	nt	-3.2	nt	nt
CCCCCOc1ccc(Br)cc1/C(C)=N/NC1=NCCN1	45.4	0.1	-3.1	68.8*	54.8*	15.0
CNC(=O)Nc1cc(C(F)(F)F)cc(C(F)(F)F)c1	5.6	-0.1	6.5	-1.7	15.7	85.8*
